Data published in ChEMBL document CHEMBL1147142, “Novel 3-O-glycosyl-3-demethylthiocolchicines as ligands for glycine and gamma-aminobutyric acid receptors” (J Med Chem, 2007).

Tests used:
Type in all cases: cell membranes, Membrane
[1] = Displacement of [3H]muscimol from GABAA receptor in Sprague-Dawley rat cerebral cortex membranes
[2] = Displacement of [3H]strychnine from glycine receptor in rat spinal cord synaptosomal membranes
Outline: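 Rat spinal cord synaptosomal membranes (stored at -80 °C, used within 2 weeks; 0.2-0.4 mg protein per 1.2 mL) incubated 10 min at 4 °C with 2 nM [3H]strychnine plus increasing concentrations of competitor in 50 mM sodium-potassium phosphate, pH 7.1. Rapid glass-fiber filtration, 0.15 M NaCl rinse. Nonspecific binding with 0.1 mM unlabeled strychnine. Triplicate points; IC50 from mean of three independent curves.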

[3] = Displacement of [3H]muscimol from GABAA receptor in Sprague-Dawley rat spinal cord brainstem membranes

Compound: COc1c(O[C@@H]2O[C@H](CI)[C@@H](O)[C@H](O)[C@H]2O)cc2c(c1OC)-c1ccc(SC)c(=O)cc1[C@@H](NC(C)=O)CC2
- IC50 [1]: 17.3 µM
- IC50 [2]: > 100000 nM
- IC50 [3]: 8 µM

Compound: COc1c(O[C@@H]2O[C@H](C)[C@@H](O)[C@H](O)[C@H]2O)cc2c(c1OC)-c1ccc(SC)c(=O)cc1[C@@H](NC(C)=O)CC2
- IC50 [1]: 6.2 µM
- IC50 [2]: 1900 nM
- IC50 [3]: 3.5 µM

Compound: COc1c(O[C@@H]2O[C@H](CF)[C@@H](O)[C@H](O)[C@H]2O)cc2c(c1OC)-c1ccc(SC)c(=O)cc1[C@@H](NC(C)=O)CC2
- IC50 [1]: 3.8 µM
- IC50 [2]: 1300 nM
- IC50 [3]: 2 µM

Compound: COc1c(O[C@@H]2O[C@H](CN=[N+]=[N-])[C@@H](O)[C@H](O)[C@H]2O)cc2c(c1OC)-c1ccc(SC)c(=O)cc1[C@@H](NC(C)=O)CC2
- IC50 [1]: 7.8 µM
- IC50 [2]: 4300 nM
- IC50 [3]: 8.2 µM

Compound: NCC(=O)O [GLYCINE]
- IC50 [2]: 15800 nM

Compound: O=C1C[C@@H]2OCC=C3CN4CC[C@]56c7ccccc7N1[C@H]5[C@H]2[C@H]3C[C@H]46 [STRYCHNINE]
- IC50 [2]: 14 nM

Compound: COc1c(O[C@@H]2O[C@H](CO)[C@@H](O)[C@H](O)[C@H]2O)cc2c(c1OC)-c1ccc(SC)c(=O)cc1[C@@H](NC(C)=O)CC2 [THIOCOLCHICOSIDE]
- IC50 [1]: 3.4 µM
- IC50 [2]: 1500 nM
- IC50 [3]: 1.9 µM
